{
  "source": "paper PMC4180501",
  "about": "(Biochimica et biophysica acta, 2012)",
  "key": {"GK-W99 (W167F/W257F) [1]": {"biological_target": "T1, GK-W99 (W167F/W257F) (Homo sapiens, UniProt P35557, W167F/W257F)", "T1 sequence (P35557 1-465 W167F/W257F)": "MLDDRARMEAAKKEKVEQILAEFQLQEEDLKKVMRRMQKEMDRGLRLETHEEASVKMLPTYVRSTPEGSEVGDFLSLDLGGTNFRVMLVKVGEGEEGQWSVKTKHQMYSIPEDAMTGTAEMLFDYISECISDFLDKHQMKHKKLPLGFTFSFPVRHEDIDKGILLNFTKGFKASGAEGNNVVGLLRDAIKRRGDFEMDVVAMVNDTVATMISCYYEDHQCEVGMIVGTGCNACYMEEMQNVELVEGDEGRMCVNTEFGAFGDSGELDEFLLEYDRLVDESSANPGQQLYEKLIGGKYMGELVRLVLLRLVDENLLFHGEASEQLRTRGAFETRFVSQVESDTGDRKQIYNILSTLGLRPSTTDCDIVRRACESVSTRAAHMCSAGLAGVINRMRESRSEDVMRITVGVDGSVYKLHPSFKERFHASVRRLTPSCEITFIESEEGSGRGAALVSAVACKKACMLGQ", "assay": "D-glucose binding by tryptophan fluorescence titration", "details": "W-99, no GKA"}, "GK-W167 (W99R/W257F) [2]": {"biological_target": "T2, GK-W167 (W99R/W257F) (Homo sapiens, UniProt P35557, W257F/W99R)", "T2 sequence (P35557 1-465 W99R/W257F)": "T1 sequence (P35557 1-465 W167F/W257F) with W99R, F167W", "assay": "D-glucose binding by tryptophan fluorescence titration", "details": "W-167, no GKA"}, "GK-WT [3]": {"biological_target": "T3, GK-WT (Homo sapiens, UniProt P35557)", "T3 sequence (P35557 1-465)": "T1 sequence (P35557 1-465 W167F/W257F) with F167W, F257W", "assay": "NADP+-coupled spectrophotometric kinetic assay", "type": "biochemical", "details": "GK-WT, no GKA"}, "GK-W99 (W167F/W257F) [4]": {"biological_target": "T1, GK-W99 (W167F/W257F)", "assay": "NADP+-coupled spectrophotometric kinetic assay", "type": "biochemical", "details": "W-99, no GKA", "in_short": "(§1)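 Recombinant human β-cell glucokinase single-Trp variant, expressed in E. coli as a GST fusion and sequence-verified. Catalytic parameters came from an NADP+-coupled spectrophotometric assay run with or without 30% glycerol. Hill coefficient and glucose S0.5 were obtained by fitting v/Vmax = [glucose]^H/(K′+[glucose]^H), with […].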"}, "GK-W167 (W99R/W257F) [5]": {"biological_target": "T2, GK-W167 (W99R/W257F)", "assay": "NADP+-coupled spectrophotometric kinetic assay", "type": "biochemical", "details": "W-167, no GKA", "in_short": "as §1"}, "GK-W99 (W167F/W257F) [6]": {"biological_target": "T1, GK-W99 (W167F/W257F)", "assay": "DSC thermal denaturation", "details": "W-99 in buffer, 300 mM D-glucose", "in_short": "(§2)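 Samples were degassed and scanned by DSC at 0.25 degree/min against a reference holding everything except protein. Tm and calorimetric ΔH were taken by integrating the Cp-vs-temperature thermogram; Cpm is the apparent heat capacity at the maximum.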"}, "GK-W167 (W99R/W257F) [7]": {"biological_target": "T2, GK-W167 (W99R/W257F)", "assay": "DSC thermal denaturation", "details": "W-167 in buffer, 300 mM D-glucose", "in_short": "as §2"}, "GK-WT [8]": {"biological_target": "T3, GK-WT", "assay": "Urea unfolding/refolding of GK by tryptophan fluorescence", "details": "20°C, pH 7.3", "in_short": "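GK-WT unfolding was followed by urea titration in 20 mM PO4, 50 mM KCl, 1 mM EDTA, 1 mM DTT, pH 7.3, 20 °C, ± 20% glycerol, ± 300 mM glucose. I320/I360 was read at 295 nm excitation, and ΔGu(H2O) came from a two-state fit. Reversibility was tested after 30 min in 4 or 8 M urea, then dialysis, by restoration of the spectrum and glucose response.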"}},
  "note": "Where a chain is given by its changes, count along the chain named.",
  "data": [
    {"smiles": "OC[C@H]1OC(O)[C@H](O)[C@@H](O)[C@@H]1O", "note": "(stereo partly drawn) [D-glucose]", "values": [
      {"measurement": "Kd", "setting": "GK-W99 (W167F/W257F) [1]; 20% glycerol", "result": 4.06, "unit": "mM"},
      {"measurement": "Kd", "setting": "GK-W99 (W167F/W257F) [1]; no glycerol", "result": 18.8, "unit": "mM"},
      {"measurement": "Kd", "setting": "GK-W167 (W99R/W257F) [2]; 20% glycerol", "result": 0.09, "unit": "mM"},
      {"measurement": "Kd", "setting": "GK-W167 (W99R/W257F) [2]; no glycerol", "result": 0.38, "unit": "mM"},
      {"measurement": "Glucose S0.5", "setting": "GK-WT [3]; 30% glycerol", "result": 3.15, "unit": "mM"},
      {"measurement": "nH (Hill coefficient towards glucose)", "setting": "GK-WT [3]; 30% glycerol", "result": 1.78},
      {"measurement": "Glucose S0.5", "setting": "GK-WT [3]; no glycerol", "result": 6.26, "unit": "mM"},
      {"measurement": "nH (Hill coefficient towards glucose)", "setting": "GK-WT [3]; no glycerol", "result": 1.69},
      {"measurement": "Glucose S0.5", "setting": "GK-W99 (W167F/W257F) [4]; 30% glycerol", "result": 6.53, "unit": "mM"},
      {"measurement": "kcat", "setting": "GK-W99 (W167F/W257F) [4]; 30% glycerol", "result": 6.10, "unit": "s⁻¹"},
      {"measurement": "kcat/S0.5", "setting": "GK-W99 (W167F/W257F) [4]; 30% glycerol", "result": 930, "unit": "M⁻¹ s⁻¹"},
      {"measurement": "nH (Hill coefficient towards glucose)", "setting": "GK-W99 (W167F/W257F) [4]; 30% glycerol", "result": 1.52},
      {"measurement": "Glucose S0.5", "setting": "GK-W99 (W167F/W257F) [4]; no glycerol", "result": 21.0, "unit": "mM"},
      {"measurement": "kcat", "setting": "GK-W99 (W167F/W257F) [4]; no glycerol", "result": 8.47, "unit": "s⁻¹"},
      {"measurement": "kcat/S0.5", "setting": "GK-W99 (W167F/W257F) [4]; no glycerol", "result": 400, "unit": "M⁻¹ s⁻¹"},
      {"measurement": "nH (Hill coefficient towards glucose)", "setting": "GK-W99 (W167F/W257F) [4]; no glycerol", "result": 1.24},
      {"measurement": "Glucose S0.5", "setting": "GK-W167 (W99R/W257F) [5]; 30% glycerol", "result": 0.82, "unit": "mM"},
      {"measurement": "kcat", "setting": "GK-W167 (W99R/W257F) [5]; 30% glycerol", "result": 26.2, "unit": "s⁻¹"},
      {"measurement": "nH (Hill coefficient towards glucose)", "setting": "GK-W167 (W99R/W257F) [5]; 30% glycerol", "result": 1.32},
      {"measurement": "Glucose S0.5", "setting": "GK-W167 (W99R/W257F) [5]; no glycerol", "result": 2.28, "unit": "mM"},
      {"measurement": "kcat", "setting": "GK-W167 (W99R/W257F) [5]; no glycerol", "result": 69.9, "unit": "s⁻¹"},
      {"measurement": "nH (Hill coefficient towards glucose)", "setting": "GK-W167 (W99R/W257F) [5]; no glycerol", "result": 1.53},
      {"measurement": "Cp^m", "setting": "GK-W99 (W167F/W257F) [6]", "result": 100.8, "unit": "kJ/mol/°C"},
      {"measurement": "ΔH thermal denaturation", "setting": "GK-W99 (W167F/W257F) [6]", "result": 102, "unit": "kcal/mol"},
      {"measurement": "Tm", "setting": "GK-W99 (W167F/W257F) [6]; DSC", "result": 49.6, "unit": "°C"},
      {"measurement": "Cp^m", "setting": "GK-W167 (W99R/W257F) [7]", "result": 90.4, "unit": "kJ/mol/°C"},
      {"measurement": "ΔH thermal denaturation", "setting": "GK-W167 (W99R/W257F) [7]", "result": 97.99, "unit": "kcal/mol"},
      {"measurement": "Tm", "setting": "GK-W167 (W99R/W257F) [7]; DSC", "result": 53.4, "unit": "°C"},
      {"measurement": "ΔGu(H2O) of urea denaturation", "setting": "GK-WT [8]; GK-WT in 20% glycerol with 300 mM D-glucose", "result": 2.87, "unit": "kcal/mol"},
      {"measurement": "ΔGu(H2O) of urea denaturation", "setting": "GK-WT [8]; GK-WT in buffer with 300mM D-glucose", "result": 2.48, "unit": "kcal/mol"}
    ]}
  ]
}
